PfHsp90 yeast 2: reduces growth (ATP signal) of yeast expressing P. falciparum Hsp90 | S. cerevisiae expressing PfHsp90, BacTiter-Glo ATP, 48 h; yeast lacking PDR1 and PDR3 efflux regulators | 310,000 compounds, 0.32% hits | AID 504621 | inhibition, % at 9.4 µM;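 active = every replicate shows inhibition above about 80%, whatever the replicate mean, limit read from the data; inconclusive = mean inhibition reaches the set limit but some replicate falls short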;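 also: 0% = DMSO neutral controls and 100% = 20 µM radicicol positive controls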
CSC inhib: blocks cancer stem cells. cancer stem cell-like cells viability, luminescence. inhibition, % at 7.5 µM. 300,000 compounds, 1.1% hits. AID 2717; in the data active = inhibition above about 75%; inconclusive = no clear call, values can overlap the other calls; tested in HMLE shEcad cells
FN deposition inh: fibronectin deposition inhibition | AH1F fibroblasts, Alexa488-fibronectin deposition fluorescence, overnight | inhibition, % at 12.6 µM | 350,000 compounds, 0.086% hits | AID 743247;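 active = mean inhibition across replicates of 30% or more, regardless of how many single replicates reach that level; inconclusive = mean under 30% yet at least half of replicates reach 30%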;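 also: positive control wells lacked labelled fibronectin entirely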
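material = AH1F fibroblast monolayer depositing Alexa488-labelled fibronectin into matrix | amount = 10000 AH1F cells/well | buffer or medium = DMEM plus 2% serum, read in PBS | incubation = 1 h cell adhesion before compound, then overnight fibronectin incubation | detection = fluorescence at 485 nm excitation, 525 nm emission | evaluation = percent inhibition as loss of matrix-bound fibronectin fluorescence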
PglD inh: inhibitors of Campylobacter jejuni PglD acetyltransferase | 360,000 compounds, 0.098% hits | inhibition, % at 12.5 µM | purified PglD enzyme, DTNB colorimetric CoA detection | AID 602405; in the data active = inhibition above about 16%, passing the limit was not always enough; inconclusive = no clear call, values can overlap the other calls
Rtt109 HAT inh: blocks Candida albicans Rtt109/Vps75 acetyltransferase activity | purified Rtt109/Vps75, ThioGlo CoA-SH fluorescence, 4 h | 330,000 compounds, 0.16% hits | AID 540336 | inhibition, % at 34.9 µM;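 active = inhibition of at least 50% in every replicate; inconclusive = best replicate reaches 50% inhibition but some replicates fall short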
Target sequence (Q5AAJ8 whole entry, looked up): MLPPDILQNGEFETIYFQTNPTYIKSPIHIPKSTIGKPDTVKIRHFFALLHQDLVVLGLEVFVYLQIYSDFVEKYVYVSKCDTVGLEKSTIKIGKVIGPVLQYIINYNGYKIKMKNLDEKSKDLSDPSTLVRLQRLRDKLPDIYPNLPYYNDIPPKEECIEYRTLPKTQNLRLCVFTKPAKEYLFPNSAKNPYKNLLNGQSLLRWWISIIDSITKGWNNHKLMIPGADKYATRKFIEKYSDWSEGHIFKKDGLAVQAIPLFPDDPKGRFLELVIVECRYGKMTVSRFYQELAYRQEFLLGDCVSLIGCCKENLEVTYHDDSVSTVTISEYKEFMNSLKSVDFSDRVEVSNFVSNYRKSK
SKKanGAS inh: SKKanGAS growth inhibition; S. pyogenes SKKanGAS, kanamycin growth, BacTiter-Glo, 6 h; inhibition, % at 7.5 µM; 300,000 compounds, 1.3% hits;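 active = mean replicate score, as percent of positive control median, at least 50; inconclusive = mean below 50 but one replicate at or above 50; inactive = mean and every replicate below 50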;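 also: strain carries kanamycin resistance gene driven by streptokinase promoter and grows in 40 µg/ml kanamycin; loss of luminescence reflects streptokinase promoter inhibition or plain growth inhibition; 0% = median of DMSO wells and 100% = positive control at its reference dose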
Starred values were filed as active, the others as inactive; ? = inconclusive; / = not tested or not shown; + = active, no number. This is a sample that favours compounds with a hit; in the whole collection about 1.7% have one here.

SMILES | PfHsp90 yeast 2 | CSC inhib | FN deposition inh | PglD inh | Rtt109 HAT inh | SKKanGAS inh
O=C1CCC(=O)N1c1ccc(-c2nc3ccccc3s2)cc1 | 3 | 13 | -8 | 0 | 52* | 6
Cc1ccc(-c2nn(-c3ccccc3)cc2/C=N/O)cc1 | / | 25 | 5 | -3 | 8 | 58*
Oc1c(Cl)cc(Cl)cc1Sc1cc(Cl)cc(Cl)c1O | / | 120* | / | / | / | 106*
O=[N+]([O-])c1cc(S(=O)(=O)N2CCCC2)ccc1O | 30 | -12 | 1 | / | -9 | -4
O=C(Nc1nc(-c2ccccn2)cs1)c1ccco1 | -10 | 1 | -8 | / | -3 | 59*
Nc1ncnc2c1c(-c1ccc(Oc3ccccc3)cc1)cn2C1CCCC1 | 15 | 121* | 2 | 0 | 1 | /
CCn1c(=O)c(C(=O)NCc2ccc(Cl)cc2)c(O)c2ccccc21 | -2 | / | 1 | -2 | -3 | 1
Cc1cc(C(=O)Nc2cccc3c2O[C@@H](CN(C)S(=O)(=O)c2ccccc2)[C@@H](C)CN([C@@H](C)CO)C3=O)n(C)n1 | / | / | / | 1 | / | /
CN1CCN(C(c2ccccc2)c2ccccc2)CC1 | 16 | -3 | 3 | 0 | -1 | /
Clc1ccc(N=c2ssnc2Cl)nc1 | 120* | 27 | -13 | / | 1 | 25
C=CCc1cccc(CNc2nc3ccccc3n2CCC)c1O | -16 | 102* | 15 | 6 | 7 | 1
CC1COc2c(N3CCN(C)CC3)c(F)cc3c(=O)c(C(=O)O)cn1c23 (centres undefined) | 5 | 14 | -5 | 6 | 0 | 95*
Cc1ccc(NC(=O)c2cc(C(C)(C)C)nn2Cc2ccccc2)cc1 | -5 | / | 4 | / | 3 | 25
Cc1nc2ccccc2c(=O)n1NC(=O)c1c(O)c2c(n(CC(C)C)c1=O)CCCC2 | 0 | / | -13 | 2 | -3 | 33
COC(=O)c1ccc2[nH]c3cccc(/C(=C/c4ccccc4)c4ccccc4)c3c2c1 | -5 | 129* | 7 | 0 | -8 | 94*
CCOc1cccc(/C=C/c2ccc3cccc(O)c3n2)c1OC | -51 | ? | 11 | -3 | -1 | 98*
C=CCN1C(=O)/C(=C\c2ccc(OC(=O)c3ccco3)c(OC)c2)SC1=S | 0 | 6 | 6 | 7 | -5 | 9
O=C(Nc1ccc(Cl)cc1)N[C@H]1CC[C@@H](CCn2cc(-c3ccccc3F)nn2)O[C@@H]1CO | / | / | 1 | 0 | / | /
COCC#Cc1cnc2c(c1)C(=O)N([C@@H](C)CO)C[C@H](C)[C@@H](CN(C)S(=O)(=O)c1cn(C)cn1)O2 | / | / | 10 | / | / | /
C[C@@H]1CN([C@H](C)CO)C(=O)c2cc(C#CCN(C)C)cnc2O[C@H]1CN(C)Cc1ccc(C(=O)O)cc1 | / | / | -6 | 1 | / | /
CCCNC(=O)Nc1ccc2c(c1)C(=O)N(C)C[C@H](OC)[C@@H](C)CN(Cc1ccncc1)[C@@H](C)CO2 | / | / | 0 | 1 | / | /
OCCN1CCN(CCCN2c3ccccc3Sc3ccc(C(F)(F)F)cc32)CC1 | 11 | 86* | -8 | -1 | -3 | 8
CC(=O)N1N=C(c2ccc(Cl)cc2)CC1c1ccco1 (centres undefined) | 1 | 12 | -2 | / | -21 | 2
CC(C)c1cccc(C(C)C)c1OC(=O)[C@H]1OC(C(C)(C)C)=C[C@@H]1c1ccccc1 | -9 | 21 | -4 | -2 | -4 | /
C[C@@H]1CN([C@H](C)CO)C(=O)c2cc(NS(=O)(=O)c3cn(C)cn3)ccc2O[C@H]1CN(C)CC1CC1 | / | / | / | 5 | / | /
SMILES | PfHsp90 yeast 2 | CSC inhib | FN deposition inh | PglD inh | Rtt109 HAT inh | SKKanGAS inh
CC1CC(C)CN(c2ccc(-n3cnnn3)cc2[N+](=O)[O-])C1 (centres undefined) | 13 | -1 | / | 3 | -6 | 6
COCC(=O)N1C[C@H](C)[C@H](OC)CN(C)C(=O)c2cc(NC(=O)c3ccccc3)ccc2OC[C@H]1C | / | / | 4 | -3 | / | /
C[C@]12CCC(O)CC1CCC1C2CC[C@]2(C)C(c3cc(C(F)(F)F)n[nH]3)CCC12 (some centres undefined) | 10 | 112* | -7 | 4 | 1 | 106*
CCOC(=O)c1ccc(NC(=O)CC2C(=O)OCCN2CC)cc1 (centres undefined) | 108* | -15 | 3 | / | -5 | 0
CN(C)c1ccnc2c[cH-]cc12.[Fe].c1ccc(-[c-]2[c-](-c3ccccc3)[c-](-c3ccccc3)[c-](-c3ccccc3)[c-]2-c2ccccc2)cc1 (centres undefined) | -9 | -13 | 6 | -2 | 5 | 86*
Cc1cc(NC(=O)c2c(F)cccc2Cl)n(-c2nc3ccccc3[nH]2)n1 | -31 | -11 | / | -1 | 9 | 118*
O=C(CCCN1C(=O)/C(=C\c2ccco2)SC1=S)Nc1ccc2ccccc2c1 | -21 | 86* | -12 | / | -5 | 7
Cc1ccc(CN2CCSc3ccc(C(=O)NCc4ccco4)cc32)cc1 | -3 | 84* | -10 | 2 | 6 | -13
O=C(/C=C/Nc1ccc([N+](=O)[O-])cc1Br)c1cccc2ccccc12 | -2 | 23 | 7 | 3 | 51* | -4
C[C@@H]1CN([C@H](C)CO)C(=O)c2cc(C#C[C@@H](C)O)cnc2O[C@@H]1CN(C)Cc1cccc(F)c1 | / | / | -8 | 2 | / | /
CCCCn1c(N)c(N(Cc2ccccc2OC)C(=O)c2sccc2C)c(=O)[nH]c1=O | -3 | 2 | 2 | / | 50* | 1
O=C(CSc1nnc(-c2ccc3c(c2)OCO3)o1)Nc1ncc(C(F)(F)F)cc1Cl | -1 | ? | / | 0 | 0 | 98*
COc1ccc2nc(C)cc(N/N=C/c3ccc(F)cc3)c2c1 | -16 | 106* | 2 | -7 | 1 | 19
Cc1ccc2nc(N/N=C/c3ccccc3C#N)nc(-c3ccccc3)c2c1 | -7 | 23 | / | 3 | -1 | 23
Oc1ccc(N=Nc2ccc3ccccc3c2)cc1 | 108* | 111* | 1 | 0 | -2 | 24
CCOC(=O)N1CCN(C(=O)c2ccc3c(=O)n(CCC4=CCCCC4)c(=S)[nH]c3c2)CC1 | -15 | -15 | / | -1 | -2 | 67*
COc1ccc(S(=O)(=O)/N=C2/C=CC(=O)C(C)=C2C)cc1 | -27 | 3 | / | 2 | 1 | 14
CN(C)c1nc(SCCOC(=O)c2ccccc2)nc(N(C)C)n1 | / | -6 | 13 | -1 | / | -2
O=C(NC1CCCCC1)Oc1cc2oc(=O)sc2cc1Br | -2 | 7 | -1 | / | 59* | -11
CN(C[C@@H]1[C@@H](c2ccccc2)[C@H](CO)N1C(=O)C1CCC1)C(=O)c1ccccn1 | / | / | / | -1 | / | /
